Converted amounts (≈) assume the structure as drawn. The source made the active and inactive calls. The rule behind the calls is not given here.
How the values were obtained:
[1] = Cytotoxicity against human HeLa cells assessed as reduction in cell viability by XTT assay; format: cell-based; details: read-out: MCC50
Outline: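 HeLa cells grown in DMEM with 10% FBS, penicillin and streptomycin at 37 °C, 5% CO2; 30 000 cells/well. XTT viability read at 450 and 650 nm. MCC50 (50% lysis) came from viability-versus-concentration curves. Two experiments, each in triplicate.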

[2] = molecular target: T1, Flavodoxin (Helicobacter pylori (strain ATCC 700392 / 26695) (Campylobacter pylori)) (UniProt O25776); assay: Inhibition of flavodoxin in Helicobacter pylori SS1 assessed as reduction in bacterial growth measured after 48 hrs by resazurin staining-based microdilution method
T1 sequence (whole entry): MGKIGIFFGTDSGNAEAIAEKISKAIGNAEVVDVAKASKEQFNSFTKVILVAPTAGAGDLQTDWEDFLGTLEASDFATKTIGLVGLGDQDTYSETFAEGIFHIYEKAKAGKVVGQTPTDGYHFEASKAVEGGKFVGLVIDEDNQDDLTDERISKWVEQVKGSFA
Outline: (§1)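 Broth microdilution in brain heart infusion with 4% FBS. Inoculum diluted to OD600 0.01. Two-fold dilutions from a DMSO stock cover 64–0.031 μg/mL, with DMSO ≤1% v/v. Incubated 48 h at 37 °C under microaerophilic conditions. MIC is the lowest concentration giving complete growth inhibition, read by resazurin colour change and confirmed by spotting on blood agar. Run twice in triplicate.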

[3] = molecular target: T1, Flavodoxin (Helicobacter pylori (strain ATCC 700392 / 26695) (Campylobacter pylori)); assay: Inhibition of flavodoxin in Mnz-resistant Helicobacter pylori NCTC 11637 ATCC 43504 assessed as reduction in bacterial growth measured after 48 hrs by resazurin staining-based microdilution method; details: Helicobacter pylori NCTC 11637 = CCUG 17874 = ATCC 43504; outline: as §1
[4] = molecular target: T1, Flavodoxin (Helicobacter pylori (strain ATCC 700392 / 26695) (Campylobacter pylori)); assay: Inhibition of flavodoxin in Helicobacter pylori ATCC 700392 26695 assessed as reduction in bacterial growth measured after 48 hrs by resazurin staining-based microdilution method; details: Helicobacter pylori 26695; outline: as §1
[5] = Therapeutic index, ratio of MCC50 for human HeLa cells to MIC for inhibition of flavodoxin in Helicobacter pylori SS1 assessed as reduction in bacterial growth; format: toxicity; details: HeLa cells versus Helicobacter pylori SS1, read-out: TI
Outline: (§2)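 TI is MCC50/MIC. For MCC50, HeLa cells (30 000/well, DMEM with 10% FBS) were exposed to compound at 25–1000 μM final. Viability by XTT at 450/650 nm; MCC50 is the concentration giving 50% lysis from viability curves. Run twice in triplicate.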

[6] = Therapeutic index, ratio of MCC50 for human HeLa cells to MIC for inhibition of flavodoxin in Mnz-resistant Helicobacter pylori NCTC 11637 ATCC 43504 assessed as reduction in bacterial growth; format: toxicity; details: read-out: TI; outline: as §2
[7] = Therapeutic index, ratio of MCC50 for human HeLa cells to MIC for inhibition of flavodoxin in Helicobacter pylori ATCC 700392 26695 assessed as reduction in bacterial growth; format: toxicity; details: HeLa cells versus Helicobacter pylori ATCC 700392 26695, read-out: TI; outline: as §2
[8] = molecular target: T1, Flavodoxin (Helicobacter pylori (strain ATCC 700392 / 26695) (Campylobacter pylori)); assay: Inhibition of flavodoxin in metronidazole-resistant Helicobacter pylori isolate 1 assessed as reduction in bacterial growth measured after 48 hrs by resazurin staining-based microdilution method
Outline: (§3)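 Clinical isolates from gastric biopsies of patients who failed ≥2 therapies; resistance classified by EUCAST breakpoints. […] Read by resazurin colour change as the lowest concentration giving complete growth inhibition.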

[9] = molecular target: T1, Flavodoxin (Helicobacter pylori (strain ATCC 700392 / 26695) (Campylobacter pylori)); assay: Inhibition of flavodoxin in metronidazole-resistant Helicobacter pylori isolate 2 assessed as reduction in bacterial growth measured after 48 hrs by resazurin staining-based microdilution method; outline: as §3
[10] = molecular target: T1, Flavodoxin (Helicobacter pylori (strain ATCC 700392 / 26695) (Campylobacter pylori)); assay: Inhibition of flavodoxin in clarithromycin/metronidazole-resistant Helicobacter pylori isolate 4 assessed as reduction in bacterial growth measured after 48 hrs by resazurin staining-based microdilution method; outline: as §3
[11] = molecular target: T1, Flavodoxin (Helicobacter pylori (strain ATCC 700392 / 26695) (Campylobacter pylori)); assay: Inhibition of flavodoxin in rifampicin-resistant Helicobacter pylori isolate 5 assessed as reduction in bacterial growth measured after 48 hrs by resazurin staining-based microdilution method; outline: as §3
[12] = molecular target: T1, Flavodoxin (Helicobacter pylori (strain ATCC 700392 / 26695) (Campylobacter pylori)); assay: Inhibition of flavodoxin in clarithromycin/metronidazole-resistant Helicobacter pylori isolate 6 assessed as reduction in bacterial growth measured after 48 hrs by resazurin staining-based microdilution method
[13] = Therapeutic index, ratio of MCC50 for human HeLa cells to MIC for inhibition of flavodoxin in metronidazole-resistant Helicobacter pylori isolate 1 assessed as reduction in bacterial growth; format: toxicity; details: read-out: TI; outline: as §2
[14] = Therapeutic index, ratio of MCC50 for human HeLa cells to MIC for inhibition of flavodoxin in metronidazole-resistant Helicobacter pylori isolate 2 assessed as reduction in bacterial growth; format: toxicity; details: read-out: TI; outline: as §2
[15] = Therapeutic index, ratio of MCC50 for human HeLa cells to MIC for inhibition of flavodoxin in metronidazole-resistant Helicobacter pylori isolate 3 assessed as reduction in bacterial growth; format: toxicity; details: read-out: TI; outline: as §2
[16] = Therapeutic index, ratio of MCC50 for human HeLa cells to MIC for inhibition of flavodoxin in clarithromycin/metronidazole-resistant Helicobacter pylori isolate 4 assessed as reduction in bacterial growth; format: toxicity; details: read-out: TI; outline: as §2
[17] = Therapeutic index, ratio of MCC50 for human HeLa cells to MIC for inhibition of flavodoxin in rifampicin-resistant Helicobacter pylori isolate 5 assessed as reduction in bacterial growth; format: toxicity; details: read-out: TI; outline: as §2
[18] = Therapeutic index, ratio of MCC50 for human HeLa cells to MIC for inhibition of flavodoxin in clarithromycin/metronidazole-resistant Helicobacter pylori isolate 6 assessed as reduction in bacterial growth; format: toxicity; details: read-out: TI; outline: as §2
[19] = Toxicity in NMRI mouse infected with Helicobacter pylori SS1 assessed as change in body weight at 10 to 20 mg/100g, po administered daily via gavage for 8 days starting from 1 week post-infection; format: organism-based; details: in vivo
Outline: (§4)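 Female 6-week-old SPF NMRI mice infected orogastrically with Hp SS1 on days 1 and 3. Compound in 5–10% DMSO/olive oil (100 μL) given by daily oral gavage for 8 days from day 8. Body weight and appetite were monitored during treatment; infected controls received vehicle alone.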

[20] = Toxicity in NMRI mouse infected with Helicobacter pylori SS1 assessed as change in appetite at 10 to 20 mg/100g, po administered daily via gavage for 8 days starting from 1 week post-infection; format: organism-based; details: in vivo; outline: as §4
[21] = Toxicity in NMRI mouse assessed as change in body weight at 10 to 20 mg/100g, po administered daily via gavage for 8 days; format: organism-based; details: in vivo, 192 h
[22] = molecular target: T1, Flavodoxin (Helicobacter pylori (strain ATCC 700392 / 26695) (Campylobacter pylori)); assay: Binding affinity to Helicobacter pylori flavodoxin by thermal upshift assay
[23] = molecular target: T1, Flavodoxin (Helicobacter pylori (strain ATCC 700392 / 26695) (Campylobacter pylori)); assay: Binding affinity to Helicobacter pylori flavodoxin by isothermal titration calorimetric method
Escherichia coli = assay: Effect on growth of Escherichia coli DH5[alpha] after 48 hrs by resazurin-dye based microdilution assay; format: organism-based
Staphylococcus aureus = assay: Effect on growth of Staphylococcus aureus ATCC 1228 after 48 hrs by resazurin-dye based microdilution assay; format: organism-based
Helicobacter pylori [24] = assay: Antibacterial activity against Helicobacter pylori SS1 infected in NMRI mouse assessed as reduction in gastric colonization at 10 mg/100g, po administered daily via gavage for 8 days starting from 1 week post-infection and measured 8 days post-last dose; format: functional, organism-based
Outline: (§5)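 Female 6-week-old SPF NMRI mice, seven per condition, infected orogastrically on days 1 and 3 with 100 μL Hp SS1 (5 × 10^8 CFU/mL). From day 8, 100 μL compound in 5–10% DMSO/95–90% olive oil by daily oral gavage for 8 days. Infected controls got vehicle. Killed day 24; stomach homogenates plated 5 days at 37 °C microaerophilic; CFU/g tissue versus control. Mann-Whitney U and unpaired t tests, p ≤ 0.05.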

Helicobacter pylori [25] = assay: Antibacterial activity against Helicobacter pylori SS1 infected in NMRI mouse assessed as bacterial eradication at 10 mg/100g, po administered daily via gavage for 8 days starting from 1 week post-infection and measured 8 days post-last dose; format: functional, organism-based; outline: as §5

| Compound | CC50 [1] [µM] | MIC [2] [µM] | MIC [3] [µM] | MIC [4] [µM] | selectivity ratio [5] | selectivity ratio [6] | selectivity ratio [7] | Activity [19] | Activity [20] | Activity [21] | Activity [22] | Activity [23] | Activity (Escherichia coli) | Activity (Staphylococcus aureus) | further results |
| --- | --- | --- | --- | --- | --- | --- | --- | --- | --- | --- | --- | --- | --- | --- | --- |
| COc1ccc(CSc2cc(Cl)c(N)c3nonc23)cc1 | > 1000 | 5.9 (≈ 1.9 µg/mL) | 11.8 (≈ 3.8 µg/mL) | 5.9 (≈ 1.9 µg/mL) | > 170 | > 85 | > 170 | Non-Toxic | Non-Toxic | Non-Toxic | Active | Active | Non-Toxic | Non-Toxic | inhibition [8]: Active; inhibition [9]: Active; inhibition [10]: Active; inhibition [11]: Active; inhibition [12]: Active; selectivity ratio [13]: 161; selectivity ratio [14]: 322; selectivity ratio [15]: 10; selectivity ratio [16]: 80; selectivity ratio [17]: 40; selectivity ratio [18]: 322 |
| O/N=C1\Cc2cc(Cl)cc(Cl)c2OC1c1ccc(F)cc1 (stereo unspecified) | 117 | 12 (≈ 3.91 µg/mL) | 6.1 (≈ 1.99 µg/mL) | 6.1 (≈ 1.99 µg/mL) | 10 | 19 | 19 | Non-Toxic | Non-Toxic | Non-Toxic | Active | Active | Non-Toxic | Non-Toxic | Activity (Helicobacter pylori [24]): Active; Activity (Helicobacter pylori [25]): inactive |

— ChEMBL document CHEMBL4364284, “Design, Synthesis, and Efficacy Testing of Nitroethylene- and 7-Nitrobenzoxadiazol-Based Flavodoxin Inhibitors against Helicobacter pylori Drug-Resistant Clinical Strains and in Helicobacter pylori-Infected Mice” (J Med Chem, 2019)
